# Most compounds without a hit are left out; they make up all but 1.7% or so of the library.
# SKKanGAS inh = inhibitors of SKKanGAS S. pyogenes growth in kanamycin (SK-promoter or general growth effect); BacTiter-Glo, 6 h; inhibition, % at 7.5 µM; actives 1.3% (n = 300,000); AID 1662;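 active = mean replicate score, as percent of positive control median, at least 50; inconclusive = mean below 50 but one replicate at or above 50; inactive = mean and every replicate below 50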;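 also: strain carries kanamycin resistance gene driven by streptokinase promoter and grows in 40 µg/ml kanamycin; loss of luminescence reflects streptokinase promoter inhibition or plain growth inhibition; 0% = median of DMSO wells and 100% = positive control at its reference dose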
# PglD DTNB = blocks C. jejuni PglD acetyltransferase activity. AID 602405. inhibition, % at 12.5 µM. actives 0.098% (n = 360,000). purified PglD enzyme, DTNB colorimetric CoA detection; in the data active = inhibition above about 16%, passing the limit was not always enough; inconclusive = no clear call, values can overlap the other calls
# CSC inhib = blocks cancer stem cells | cancer stem cell-like cells viability, luminescence | inhibition, % at 7.5 µM | actives 1.1% (n = 300,000) | AID 2717; in the data active = inhibition above about 75%; inconclusive = no clear call, values can overlap the other calls; tested in HMLE shEcad cells
# Rtt109 Vps75 = inhibitors of Candida albicans Rtt109/Vps75 histone acetyltransferase | actives 0.16% (n = 330,000) | purified Rtt109/Vps75, ThioGlo CoA-SH fluorescence, 4 h | inhibition, % at 34.9 µM;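 active = inhibition of at least 50% in every replicate; inconclusive = best replicate reaches 50% inhibition but some replicates fall short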
# Target sequence (Q5AAJ8 whole entry, looked up): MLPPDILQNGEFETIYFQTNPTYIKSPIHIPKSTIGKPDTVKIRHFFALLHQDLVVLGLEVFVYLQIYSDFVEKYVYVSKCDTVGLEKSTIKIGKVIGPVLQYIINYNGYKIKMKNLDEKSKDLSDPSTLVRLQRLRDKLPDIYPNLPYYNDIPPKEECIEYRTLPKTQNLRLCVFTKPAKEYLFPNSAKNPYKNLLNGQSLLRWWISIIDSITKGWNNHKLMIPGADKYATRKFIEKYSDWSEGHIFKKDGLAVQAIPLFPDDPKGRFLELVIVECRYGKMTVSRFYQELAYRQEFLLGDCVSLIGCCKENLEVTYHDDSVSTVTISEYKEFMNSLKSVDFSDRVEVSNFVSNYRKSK
# FN deposit inh = fibronectin deposition inhibition; inhibition, % at 12.6 µM; AH1F fibroblasts, Alexa488-fibronectin deposition fluorescence, overnight; AID 743247; actives 0.086% (n = 350,000);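 active = mean inhibition across replicates of 30% or more, regardless of how many single replicates reach that level; inconclusive = mean under 30% yet at least half of replicates reach 30%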;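 also: positive control wells lacked labelled fibronectin entirely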
#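 Schedule: 1 h cell adhesion before compound, then overnight fibronectin incubation; test system: AH1F fibroblast monolayer depositing Alexa488-labelled fibronectin into matrix; quantity: 10000 AH1F cells per well; probe or stimulus: fluorescent fibronectin at 24 nM final; signal: fluorescence, ex 485 nm, em 525 nm; evaluation: percent inhibition as loss of matrix-bound fibronectin fluorescence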
# PfHsp90 yeast 2 = growth inhibition of yeast expressing Plasmodium Hsp90. S. cerevisiae expressing PfHsp90, BacTiter-Glo ATP, 48 h; yeast lacking PDR1 and PDR3 efflux regulators. inhibition, % at 9.4 µM. actives 0.32% (n = 310,000). AID 504621;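 active = every replicate shows inhibition above about 80%, whatever the replicate mean, limit read from the data; inconclusive = mean inhibition reaches the set limit but some replicate falls short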;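 also: 0% = DMSO neutral controls and 100% = 20 µM radicicol positive controls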
# An asterisk follows results filed as active; ? = inconclusive; / = no result shown.
SMILES,SKKanGAS inh,PglD DTNB,CSC inhib,Rtt109 Vps75,FN deposit inh,PfHsp90 yeast 2
CCOC(=O)c1sc(NC(=O)Nc2cccc(Cl)c2)cc1C,94.9*,-0.5,-4.6,-1.3,-3.8,-6.7
CC(=O)Nc1ccc(NC(=O)c2ccc(C3SCC(=O)N3CCc3ccccc3)cc2)cc1 (centres undefined),3.8,-1.4,-0.6,4.0,-5.2,19.2
FC(F)(F)c1cc(-c2ccccc2)nc(N2CCCCCC2)n1,86.2*,-1.7,24.1,-15.1,/,-18.7
Cc1ccccc1-c1ccc2c(c1)O[C@@H](CN(C)C(=O)C1CC1)[C@@H](C)CN([C@H](C)CO)S2(=O)=O,/,3.9,/,/,-20.2,/
Cn1c(N)c(C(=O)COC(=O)CCc2c[nH]c3ccccc23)c(=O)n(C)c1=O,62.9*,3.9,-1.5,0.2,/,4.6
C(=N\Nc1nc(Nc2ccccc2)nc(N2CCCCC2)n1)/c1ccco1,81.3*,/,-3.3,/,-5.4,/
CNC[C@H]1Oc2cc(-c3cccnc3)ccc2S(=O)(=O)N([C@@H](C)CO)C[C@@H]1C,/,-0.2,/,/,/,/
CC(=NNC(=S)N1CCCCC1)c1ccccn1,/,/,/,/,-7.0,/
Oc1c(N=NC(=S)Nc2ccccc2F)c2ccccc2n1Cc1ccccc1F,79.0*,6.1,/,-9.8,-7.2,-9.9
Cc1nn(-c2ccccc2)c2sc(C(=O)O)cc12,-6.2,-4.0,-0.5,5.5,/,/
C[C@H]1CN([C@@H](C)CO)C(=O)c2cc(C#Cc3ccncc3)cnc2O[C@H]1CN(C)C(=O)CN(C)C,/,/,/,/,-6.5,/
Cc1ccc(SC(CC(=O)c2ccc(F)cc2)C(=O)O)cc1 (centres undefined),-4.5,2.0,/,14.3,-4.2,25.5
CCOC(=O)c1c(C)oc2c1c(C=NCCO)c(O)c1ccccc12,28.1,/,/,52.5*,2.1,-16.0
COc1cccc(S(=O)(=O)Nc2ccc3c(c2)[C@H]2C[C@H](CC(=O)NCCc4ccccc4)O[C@H](CO)[C@H]2O3)c1,/,0.4,/,/,/,/
C[C@@H]1CN([C@@H](C)CO)C(=O)c2cc(-c3ccccc3)cnc2O[C@@H]1CN(C)Cc1ccccc1,/,0.3,/,/,38.5*,/
CCc1cc(-c2n[nH]c(C)c2-c2ccccc2Cl)c(O)cc1OC,?,-8.3,102.5*,0.6,-4.7,-27.1
COc1ccc(C(CNS(=O)(=O)c2ccc(F)cc2)N2CCN(C)CC2)cc1 (centres undefined),35.7,1.1,/,-1.1,4.2,/
Oc1cc2c(cc1O)C1c3ccc(O)c(O)c3OCC1(O)C2 (centres undefined),/,0.8,-12.3,159.3*,/,-1.4
O=C(Nc1nc2ccccc2n1CCN1CCOCC1)c1ccc(COc2ccccc2Br)o1,49.7*,/,28.1,/,3.5,12.1
C[C@@H]1CCCCO[C@H](CN(C)S(C)(=O)=O)[C@@H](C)CN([C@H](C)CO)C(=O)c2cc(NS(=O)(=O)c3ccccc3)ccc2O1,/,-1.3,/,/,/,/
CNC[C@H]1Oc2cc(C#Cc3ccccc3F)ccc2S(=O)(=O)N([C@H](C)CO)C[C@@H]1C,/,3.0,/,/,0.8,/
Cc1ccc(S(=O)(=O)Nc2ccc3c(c2)C(=O)N([C@@H](C)CO)C[C@H](C)[C@@H](CN(C)S(=O)(=O)c2cccs2)O3)cc1,/,-3.3,/,/,/,/
O=[N+]([O-])c1c(Nc2ccccn2)cc(Cl)c2nonc12,15.5,/,96.1*,16.4,-1.0,107.9*
O=S(=O)(NN1CCOCC1)c1ccc(Br)cc1,-16.9,4.1,-5.2,52.5*,8.5,19.9
O=C(O)CN1C(=O)/C(=C\c2cc(Br)ccc2OCc2ccc(Cl)cc2Cl)SC1=S,104.8*,-4.5,108.5*,3.4,/,-6.4
NCC(c1ccccc1Cl)c1c[nH]c2ccccc12 (centres undefined),-3.5,-5.8,12.8,-2.5,-12.2,-5.8
O=C1C=CC(=O)N1c1cccc(-c2ccccc2)c1,22.1,/,57.1,13.5,22.0,106.8*
O=C(CSc1nc2ccccc2o1)Nc1ccccc1N1CCCCCC1,58.9*,/,37.9,3.3,20.9,-15.4
